Assay results gathered from unrelated publications.
Compare with care: the assays were run in different laboratories.
Target: Ephrin type-A receptor 3 (EPHA3, Homo sapiens, UniProt P29320)
One construct used (P29320 21-983): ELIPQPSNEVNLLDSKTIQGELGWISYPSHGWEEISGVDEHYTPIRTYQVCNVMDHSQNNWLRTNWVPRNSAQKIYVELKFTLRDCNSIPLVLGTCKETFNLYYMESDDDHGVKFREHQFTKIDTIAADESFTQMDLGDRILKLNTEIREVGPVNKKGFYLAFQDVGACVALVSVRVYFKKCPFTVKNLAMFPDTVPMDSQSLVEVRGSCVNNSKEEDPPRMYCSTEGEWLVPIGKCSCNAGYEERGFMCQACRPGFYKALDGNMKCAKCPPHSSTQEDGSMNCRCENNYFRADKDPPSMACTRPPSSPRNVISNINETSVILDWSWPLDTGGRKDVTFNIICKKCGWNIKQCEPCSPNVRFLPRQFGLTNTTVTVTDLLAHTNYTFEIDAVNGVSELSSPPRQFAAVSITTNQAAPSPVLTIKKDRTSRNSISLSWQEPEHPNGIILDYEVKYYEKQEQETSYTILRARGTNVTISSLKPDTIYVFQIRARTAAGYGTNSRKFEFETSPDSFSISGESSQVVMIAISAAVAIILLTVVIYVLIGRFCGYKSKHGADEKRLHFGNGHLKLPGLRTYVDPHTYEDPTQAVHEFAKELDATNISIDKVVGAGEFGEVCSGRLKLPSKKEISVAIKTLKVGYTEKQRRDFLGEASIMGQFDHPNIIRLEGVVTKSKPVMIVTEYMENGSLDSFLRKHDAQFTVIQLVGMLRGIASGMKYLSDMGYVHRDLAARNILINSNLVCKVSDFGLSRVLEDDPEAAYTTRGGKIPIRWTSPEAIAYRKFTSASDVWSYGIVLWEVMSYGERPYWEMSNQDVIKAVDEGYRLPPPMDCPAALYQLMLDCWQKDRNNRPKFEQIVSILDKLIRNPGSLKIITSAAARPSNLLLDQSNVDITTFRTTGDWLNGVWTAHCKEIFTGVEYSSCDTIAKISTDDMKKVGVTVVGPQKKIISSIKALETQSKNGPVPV

Cc1nn(C)cc1-c1nc2c(N3CCN(Cc4ccc(Cl)cc4)CC3)c(Cl)cnc2[nH]1
remaining binding (binding, competition with immobilised ligand; 1 µM): 100%

O=c1[nH]c2ccccc2n1C1CCN(Cc2ccc(-c3[nH]c4cc5ncnc5cc4nc3-c3ccccc3)cc2)CC1
remaining signal (cell-free assay; 0.5 µM): 71.9%

Cn1cc(-c2cccc(N3CCc4c(sc5c4CC(C)(C)C5)C3=O)c2CO)cc(Nc2ccncn2)c1=O
inhibition (enzyme activity, inhibitor; 1 µM): -7%

N#CC1(c2ccccn2)CCN(Cc2cc(C(=O)O)c(=O)n3ccccc23)CC1
remaining binding (cell-free assay, competition with immobilised ligand; 1 µM): 75%

CC(C)(C)c1cc(C=C(C#N)C#N)cc(Br)c1O
remaining activity (enzyme activity, inhibitor; 0.5 µM): 102%

COc1ncccc1-c1cnn2ccc(N3CCN(C(=O)OC(C)C)CC3)nc12
remaining binding (binding, competition with immobilised ligand; 1 µM): 83%

Cn1cncc1[C@](O)(COc1ccc(C#N)cc1-c1ccc(OC(F)(F)F)cc1)c1ccc(C#N)cc1
remaining binding (cell-free assay, competition with immobilised ligand; 1 µM): 90%

COc1cc(Nc2ncc(F)c(Nc3ccc4c(n3)NC(=O)C(C)(C)O4)n2)cc(OC)c1OC
inhibition (binding, competition with immobilised ligand; 10 µM): 90%

Cn1cc(-c2cc(F)cc(N3CCn4c(cc5c4CCCC5)C3=O)c2CO)cc(Nc2ccc(N3CCN(C4COC4)CC3)cn2)c1=O
inhibition (enzyme activity, inhibitor; 0.1 µM): 10%

Nc1ncc(-c2nc(N3CCOCC3)nc(N3CCOCC3)n2)c(C(F)F)n1
remaining binding (cell-free assay, competition with immobilised ligand; 10 µM): 69%
